Source: ChEMBL document CHEMBL5131565, “Structure-Guided Optimization of Small-Molecule Folate Uptake Inhibitors Targeting the Energy-Coupling Factor Transporters” (J Med Chem, 2022)
Values after ≈ are worked out from the molar mass of the structure shown.

Assays:
[1] = biological target: T1, Energy-coupling factor transporter transmembrane protein EcfT (Lactobacillus casei) (UniProt A0A510WMC0); assay: Inhibition of Lactobacillus casei ECF-FolT assessed as inhibition of radiolabelled folic acid uptake at 50 uM pre-incubated for 10 mins followed tritium labeled folic acid addition measured after 30 mins by liquid scintillation analysis relative to control; conditions: Lacticaseibacillus casei, time 40.0 min
T1 sequence (whole entry): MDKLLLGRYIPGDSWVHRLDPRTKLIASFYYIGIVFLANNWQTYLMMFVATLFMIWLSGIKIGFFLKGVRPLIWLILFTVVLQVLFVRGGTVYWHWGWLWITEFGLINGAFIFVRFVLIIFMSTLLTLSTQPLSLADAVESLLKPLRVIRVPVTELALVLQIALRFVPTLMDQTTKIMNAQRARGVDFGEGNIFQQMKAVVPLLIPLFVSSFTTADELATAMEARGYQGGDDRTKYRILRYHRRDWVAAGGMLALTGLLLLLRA
Outline: (§1)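 Whole-cell *L. casei* assay of ECF-FolT-mediated folate uptake. Compounds were first tested at 50 μM and reported as % inhibition. IC50 was determined for those giving more than 70% inhibition at 50 μM. Data come from two independent experiments, each run in duplicate.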

[2] = biological target: T2, Energy-coupling factor transporter transmembrane protein EcfT (Lactobacillus casei, UniProt A0A510WMC0); assay: Inhibition of Lactobacillus casei ECF-FolT assessed as inhibition of radiolabelled folic acid uptake pre-incubated for 10 mins followed tritium labeled folic acid addition measured after 30 mins by liquid scintillation analysis; design: species or system Lacticaseibacillus casei; outline: as §1
T2 sequence (A0A510WMC0 whole entry): T1 sequence (whole entry)

Staphylococcus aureus = assay: Antibacterial activity against Staphylococcus aureus Newman measured after 24 hrs by CLSI protocol based microbroth dilution method; type: functional
Enterococcus faecium [3] = assay: Antibacterial activity against Enterococcus faecium DSM-20477 measured after 24 hrs by CLSI protocol based microbroth dilution method; type: functional
A549 = assay: Cytotoxicity against human A549 cells assessed as reduction in cell viability measured after 48 hrs by MTT assay; type: toxicity, cell-based
Enterococcus faecium [4] = assay: Antibacterial activity against vancomycin-resistant Enterococcus faecium DSM-17050 measured after 24 hrs by CLSI protocol based microbroth dilution method; type: functional
[5] = Kinetic solubility of the compound; type: physicochemical; conditions: read-out: Kinetic_solubility
HEK293 = assay: Cytotoxicity against HEK293 cells assessed as reduction in cell viability measured after 48 hrs by MTT assay; type: toxicity, cell-based, Homo sapiens
Streptococcus pneumoniae [6] = assay: Antibacterial activity against Streptococcus pneumoniae DSM-20566 measured after 24 hrs by CLSI protocol based microbroth dilution method; type: functional
HepG2 = assay: Cytotoxicity against human HepG2 cells assessed as reduction in cell viability measured after 48 hrs by MTT assay; type: toxicity, cell-based
Streptococcus pneumoniae [7] = assay: Antibacterial activity against penicillin-resistant Streptococcus pneumoniae DSM-11865 measured after 24 hrs by CLSI protocol based microbroth dilution method; type: functional

O=C(NCc1ccccn1)Nc1cc(-c2ccc(Cl)c(Cl)c2)sc1C(=O)O
inhibition [1]: 59%

O=C(O)c1sc(-c2ccc(Cl)c(Cl)c2)cc1NC(=O)N(Cc1ccccc1)Cc1ccccc1
IC50 [2]: 24 µM
inhibition [1]: 85.1%

O=C(NCc1ccncc1)Nc1cc(-c2ccc(Cl)c(Cl)c2)sc1C(=O)O
inhibition [1]: 54%

Nc1c(-c2ccc(Cl)c(Cl)c2)csc1C(=O)O
inhibition [1]: < 10%

CCCCN(C(=O)Nc1c(-c2ccc(Oc3ccccc3)cc2)csc1C(=O)O)c1ccccc1
MIC (Staphylococcus aureus): 16 µM (≈ 7.79 µg/mL)
IC50 [2]: 3.9 µM
MIC (Enterococcus faecium [3]): 16 µM (≈ 7.79 µg/mL)
inhibition [1]: 100%
IC50 (A549): 49.3 µM
MIC (Enterococcus faecium [4]): 8 µM (≈ 3.89 µg/mL)
solubility kinetic [5]: > 200 µM
IC50 (HEK293): 25.5 µM
MIC (Streptococcus pneumoniae [6]): 4 µM (≈ 1.95 µg/mL)
IC50 (HepG2): 57 µM
MIC (Streptococcus pneumoniae [7]): 16 µM (≈ 7.79 µg/mL)

O=C(NCCc1ccccc1)Nc1cc(-c2ccc(Cl)c(Cl)c2)sc1C(=O)O
IC50 [2]: 15.3 µM
inhibition [1]: 91.7%

CCN(Cc1ccccc1)C(=O)Nc1cc(-c2cc(Cl)cc(Cl)c2)sc1C(=O)O
inhibition [1]: 22%

CCCCCCNC(=O)Nc1cc(-c2ccc([N+](=O)[O-])cc2)sc1C(=O)O
IC50 [2]: 25.1 µM
inhibition [1]: 82.1%

CCN(Cc1ccccc1)C(=O)Nc1cc(-c2ccc(Br)cc2)sc1C(=O)O
inhibition [1]: 52.3%

CCCCCCNC(=O)Nc1cc(-c2ccccc2)sc1C(=O)O
inhibition [1]: 25.1%

O=C(O)c1sc(-c2ccc(Cl)c(Cl)c2)cc1NC(=O)N(Cc1ccccc1)c1ccccc1
IC50 [2]: 2.94 µM
inhibition [1]: 91.3%

CCCCCCNC(=O)Nc1cc(-c2cccc(Cl)c2)sc1C(=O)O
inhibition [1]: 36.2%

CCCCCCNC(=O)Nc1cc(-c2ccc(Cl)cc2Cl)sc1C(=O)O
inhibition [1]: 67.9%

CCCCCCNC(=O)Nc1cc(-c2ccc(Cl)c(C(F)(F)F)c2)sc1C(=O)O
inhibition [1]: 59%

CCN(Cc1ccccc1)C(=O)Nc1cc(-c2ccc(OC(F)(F)F)cc2)sc1C(=O)O
inhibition [1]: 67.2%

CCCCN(Cc1ccccc1)C(=O)Nc1cc(-c2ccc(Cl)c(Cl)c2)sc1C(=O)O
inhibition [1]: 42.5%

CCCCCCNC(=O)Nc1cc(-c2cccc(C(F)(F)F)c2)sc1C(=O)O
inhibition [1]: 52.3%

O=C(Nc1ccccc1)Nc1cc(-c2ccc(Cl)c(Cl)c2)sc1C(=O)O
IC50 [2]: 14.4 µM
inhibition [1]: 86.8%

CCN(Cc1ccccc1)C(=O)Nc1cc(-c2ccc(Oc3ccccc3)cc2)sc1C(=O)O
IC50 [2]: 10.1 µM
inhibition [1]: 97%

COc1ccc(CNC(=O)Nc2cc(-c3ccc(Cl)c(Cl)c3)sc2C(=O)O)cc1
inhibition [1]: 54.3%

CCN(Cc1ccccc1)C(=O)Nc1cc(-c2ccc(C)cc2)sc1C(=O)O
inhibition [1]: 38.9%

CCN(Cc1ccccc1)C(=O)Nc1cc(-c2ccc(Cl)c(Cl)c2)sc1C(=O)O
IC50 [2]: 11.4 µM
inhibition [1]: 89.4%

CCCCC(=O)Nc1c(-c2ccc(Cl)c(Cl)c2)csc1C(=O)O
inhibition [1]: 31.8%

CCCCCCNC(=O)Nc1cc(-c2ccc(Cl)cc2)sc1C(=O)O
inhibition [1]: 27.2%

CCCCCCNC(=O)Nc1cc(-c2ccc(C(F)(F)F)cc2)sc1C(=O)O
inhibition [1]: 27.1%

CCN(Cc1ccccc1)C(=O)Nc1cc(-c2ccc(C#N)cc2)sc1C(=O)O
inhibition [1]: 18.3%

CCCCCCNc1c(-c2ccc(Cl)c(Cl)c2)csc1C(=O)O
inhibition [1]: 95.2%

CCCCCCNC(=O)Nc1sc(-c2ccc(Cl)c(Cl)c2)cc1C(=O)O
inhibition [1]: 17.9%

CCCCCCNC(=O)Nc1cc(-c2cccc([N+](=O)[O-])c2)sc1C(=O)O
IC50 [2]: 43.3 µM
inhibition [1]: 65.3%

O=C(NCc1ccccc1)Nc1cc(-c2ccc(Cl)c(Cl)c2)sc1C(=O)O
IC50 [2]: 17.8 µM
inhibition [1]: 71.1%

CCCCCCNC(=O)Nc1cc(-c2cc(Cl)ccc2Cl)sc1C(=O)O
IC50 [2]: 21.8 µM
inhibition [1]: 93.4%

CC(C)NC(=O)Nc1cc(-c2ccc(Cl)c(Cl)c2)sc1C(=O)O
inhibition [1]: 39.3%

CCCCCCNC(=O)Nc1cc(-c2ccc(Cl)c(Cl)c2)sc1C(=O)O
IC50 [2]: 28.5 µM
inhibition [1]: 72.2%

CCCCCCNC(=O)Nc1c(-c2ccc(Cl)c(Cl)c2)csc1C(=O)O
IC50 [2]: 6 µM
inhibition [1]: 90.6%

O=C(O)CCCNC(=O)Nc1cc(-c2ccc(Cl)c(Cl)c2)sc1C(=O)O
inhibition [1]: 0.2%

NC(=O)Nc1cc(-c2ccc(Cl)c(Cl)c2)sc1C(=O)O
inhibition [1]: 42.4%

CCCCCCNC(=O)Nc1c(C(=O)O)cccc1-c1ccc(Cl)c(Cl)c1
inhibition [1]: 65.4%

CCN(C(=O)Nc1cc(-c2ccc(Cl)c(Cl)c2)sc1C(=O)O)c1ccccc1
IC50 [2]: 10.5 µM
inhibition [1]: 83.2%

CN(Cc1ccccc1)C(=O)Nc1cc(-c2ccc(Cl)c(Cl)c2)sc1C(=O)O
IC50 [2]: 10 µM
inhibition [1]: 86.9%

CCCCN(CCc1ccccc1)C(=O)Nc1cc(-c2ccc(Cl)c(Cl)c2)sc1C(=O)O
inhibition [1]: 57.8%

CCCCN(C(=O)Nc1cc(-c2ccc(Cl)c(Cl)c2)sc1C(=O)O)c1ccccc1
MIC (Staphylococcus aureus): 23 µM (≈ 10.7 µg/mL)
IC50 [2]: 2.35 µM
MIC (Enterococcus faecium [3]): 8 µM (≈ 3.71 µg/mL)
inhibition [1]: 99.6%
IC50 (A549): > 100 µM
MIC (Enterococcus faecium [4]): 2 µM (≈ 0.927 µg/mL)
solubility kinetic [5]: 107 µM (≈ 49.4 µg/mL)
IC50 (HEK293): 52.5 µM
MIC (Streptococcus pneumoniae [6]): 2 µM (≈ 0.927 µg/mL)
IC50 (HepG2): 95.6 µM
MIC (Streptococcus pneumoniae [7]): 0.5 µM (≈ 0.232 µg/mL)

CCCCCCNC(=O)Nc1cc(-c2ccc(OC)cc2)sc1C(=O)O
inhibition [1]: 12.1%

CCCCN(C(=O)Nc1c(-c2cc(Cl)ccc2Cl)csc1C(=O)O)c1ccccc1
IC50 [2]: 17 µM
inhibition [1]: 73.4%

O=C(NCc1cccnc1)Nc1cc(-c2ccc(Cl)c(Cl)c2)sc1C(=O)O
inhibition [1]: 58%

CN(C(=O)Nc1cc(-c2ccc(Cl)c(Cl)c2)sc1C(=O)O)c1ccccc1
IC50 [2]: 23 µM
inhibition [1]: 71.5%

CCCCNC(=O)Nc1cc(-c2ccc(Cl)c(Cl)c2)sc1C(=O)O
inhibition [1]: 61.9%

CCCCCCNC(=O)Nc1scc(-c2ccc(Cl)c(Cl)c2)c1C(=O)O
IC50 [2]: 18.5 µM
inhibition [1]: 87.5%

CCCCCCNC(=O)Nc1ccsc1C(=O)O
inhibition [1]: < 10%
